The record followed here is ChEMBL document CHEMBL1157812, “Mechanism-based inhibitors of the aspartyl protease plasmepsin II as potential antimalarial agents” (J Med Chem, 2010).

In general, IC50 refers to the concentration that inhibits the measured activity by half. As a reminder, the Ki is the dissociation constant of the complex between target and ligand, obtained from inhibition or displacement. Higher therefore signals weaker binding. Usually inhibition stands for the drop in the measured response relative to a control, in per cent.

Each structure is given as a SMILES string. The source made the active and inactive calls. The rule behind the calls is not given here.

Series [1] deals with Plasmodium falciparum. The series is described as follows: Antiplasmodial activity against Plasmodium falciparum 3D7 trophozoites infected in human erythrocytes assessed as [3H]hypoxanthine incorporation into nucleic acid after 30 hrs by beta-scintillation counting. The class given is functional, organism-based.
In series [2] the target is T1, Plasmepsin II (Plasmodium falciparum, UniProt P46925). The series is described as follows: Inhibition of Plasmodium falciparum plasmepsin-2.
A short description of series [3]: Selectivity ratio of Ki for human cathepsin D to Ki for Plasmodium falciparum recombinant plasmepsin-2.
In series [4] the test system is Plasmodium falciparum. Briefly: Antiplasmodial activity against Plasmodium falciparum assessed as inhibition of parasite growth at 20 uM. Format: functional.
Series [5] addresses Plasmepsin II (Plasmodium falciparum) (UniProt P46925). Briefly: Inhibition of Plasmodium falciparum plasmepsin-2 expressed in Escherichia coli BL21 (DE3) at 1 uM after 30 min by FRET assay.
In series [6] the target is T1, Plasmepsin II. The series is described as follows: Competitive inhibition of Plasmodium falciparum plasmepsin-2 expressed in Escherichia coli BL21 (DE3) after 30 min by FRET assay. The essentials: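 Recombinant mature Plm II from inclusion bodies, refolded and activated in 0.1 M sodium citrate pH 4.7, stored in 20 mM Tris-HCl pH 8.5 with 0.25 M NaCl. FRET assay in NaOAc buffer pH 5.0 using 2.5 nM enzyme and 1 μM DABCYL-Glu-Arg-Nle-Phe-Leu-Ser-Phe-Pro-EDANS substrate. Inhibitor, enzyme and substrate incubated 30 min at 37 C; EDANS fluorescence read at excitation 336 nm.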

In series [7] the target is Plasmepsin II (Plasmodium falciparum) (UniProt P46925). Briefly: Inhibition of Plasmodium falciparum plasmepsin-2 expressed in Escherichia coli BL21 (DE3) at 1 uM after 1 to 2 hrs.
The target is the same in series [8]. The series is described as follows: Inhibition of Plasmodium falciparum plasmepsin-2 expressed in Escherichia coli BL21 (DE3) assessed as residual activity at 1 uM measured after overnight dialysis by spun column chromatography.
Series [9] shares this target. Briefly: Irreversible inhibition of Plasmodium falciparum plasmepsin-2 expressed in Escherichia coli BL21 (DE3) at 1 uM measured after overnight dialysis by spun column chromatography.
The next series deals with Cathepsin D (Homo sapiens, UniProt P07339). The series is described as follows: Inhibition of human cathepsin D after 30 mins by FRET assay.
A short description of series [10]: Selectivity ratio of IC50 for human cathepsin D to IC50 for Plasmodium falciparum plasmepsin-2 expressed in Escherichia coli BL21 (DE3).
Series [11] has as its system CHO. Briefly: Cytotoxicity against CHO cells at 10 uM after 24 hrs by MTS assay. The class given is cell-based, Cricetulus griseus. Particulars: chinese hamster.
A short description of series [12]: Selectivity ratio of Ki for human cathepsin D to Ki for Plasmodium falciparum plasmepsin-2.
The target of series [13] is T1, Plasmepsin II. Briefly: Inhibition of Plasmodium falciparum plasmepsin-2 expressed in Escherichia coli BL21 (DE3) after 40 min by Kitz-Wilson plot analysis.
Series [14] deals with Plasmepsin II (Plasmodium falciparum) (UniProt P46925). Briefly: Inhibition of Plasmodium falciparum plasmepsin-2 expressed in Escherichia coli BL21 (DE3) at compound to substrate ratio of 1:1 to 1: 5 after 2 hrs by FRET assay.
For series [15], the system named is CHO. The series is described as follows: Cytotoxicity against CHO cells at 100 ug/mL after 24 hrs by MTS assay. Particulars: chinese hamster. Format: cell-based, Cricetulus griseus. A general note: Tetrazolium assays rely on reduction of a dye to a coloured formazan, in cell work by metabolically active cells.
Series [16] deals with CHO. The series is described as follows: Cytotoxicity against CHO cells at 250 ug/mL after 24 hrs by MTS assay. The class given is cell-based, Cricetulus griseus. The following applies: chinese hamster.
Series [17] has as its system Plasmodium falciparum. The series is described as follows: Antiplasmodial activity against Plasmodium falciparum infected in human erythrocytes assessed as inhibition of parasite growth. The class given is functional. Particulars: read-out: ED50 (the source's name).

T1 sequence (P46925 whole entry): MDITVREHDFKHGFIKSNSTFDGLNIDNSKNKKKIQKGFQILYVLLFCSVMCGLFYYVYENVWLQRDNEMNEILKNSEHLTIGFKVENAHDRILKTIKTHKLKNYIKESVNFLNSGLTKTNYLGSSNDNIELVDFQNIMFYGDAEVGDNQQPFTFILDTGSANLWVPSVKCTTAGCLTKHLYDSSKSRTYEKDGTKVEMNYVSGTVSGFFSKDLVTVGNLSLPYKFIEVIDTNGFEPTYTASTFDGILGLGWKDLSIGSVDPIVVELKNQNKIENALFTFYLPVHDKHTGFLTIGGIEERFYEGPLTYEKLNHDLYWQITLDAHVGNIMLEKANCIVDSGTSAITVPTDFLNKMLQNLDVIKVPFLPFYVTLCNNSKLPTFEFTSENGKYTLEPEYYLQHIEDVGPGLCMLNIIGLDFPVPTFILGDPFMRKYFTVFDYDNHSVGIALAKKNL
Chain of Plasmepsin II (Plasmodium falciparum) (P46925 125-453 limits assumed): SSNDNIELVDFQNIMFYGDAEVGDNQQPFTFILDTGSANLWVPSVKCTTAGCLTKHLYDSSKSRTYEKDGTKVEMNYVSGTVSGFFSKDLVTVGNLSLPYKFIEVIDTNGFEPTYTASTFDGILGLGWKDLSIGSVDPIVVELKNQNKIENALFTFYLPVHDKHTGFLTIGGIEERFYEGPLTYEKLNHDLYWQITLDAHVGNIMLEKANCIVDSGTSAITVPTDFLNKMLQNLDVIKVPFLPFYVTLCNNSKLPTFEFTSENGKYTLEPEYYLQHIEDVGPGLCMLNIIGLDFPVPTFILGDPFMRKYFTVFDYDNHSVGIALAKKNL
Chain of Cathepsin D (P07339 65-162 limits assumed): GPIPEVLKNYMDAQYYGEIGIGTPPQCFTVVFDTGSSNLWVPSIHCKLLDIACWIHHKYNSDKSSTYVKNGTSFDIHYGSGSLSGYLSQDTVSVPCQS
Chain of Cathepsin D (P07339 169-412 limits assumed): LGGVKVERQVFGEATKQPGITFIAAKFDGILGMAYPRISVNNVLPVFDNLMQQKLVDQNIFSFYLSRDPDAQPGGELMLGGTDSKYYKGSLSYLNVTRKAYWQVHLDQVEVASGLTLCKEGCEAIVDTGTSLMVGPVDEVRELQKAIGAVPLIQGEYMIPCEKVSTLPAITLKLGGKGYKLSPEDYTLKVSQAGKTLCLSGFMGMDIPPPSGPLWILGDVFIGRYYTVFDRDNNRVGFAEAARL

Take `CC(C)C[C@H](NC(=O)[C@H](C)NC(=O)C[C@H](O)[C@H](COCc1ccc(Br)cc1)NC(=O)[C@@H](NC(=O)c1ccccn1)C(C)C)C(N)=O`: the IC50 in the series with Plasmodium falciparum [1] stood at 5 µM. Besides, on Plasmepsin II [2], the Ki is 0.0005 µM.

Regarding `CC(C)C[C@H](NC(=O)[C@H](C)NC(=O)C[C@H](O)[C@H](Cc1ccccc1)NC(=O)[C@@H](NC(=O)c1ccccn1)C(C)C)C(N)=O`, the IC50 in the series on Plasmodium falciparum [1] came to 5 µM. For the same compound, the Ratio Ki in [3] was found to be 38. Besides, in the series with Plasmodium falciparum [4], the inhibition at 20 µM turned out to be 54%.

Consider `C#CCNC(=O)[C@H](Cc1ccccc1)NC(=O)C[C@H](O)[C@H](Cc1ccccc1)NC(=O)[C@@H](NC(=O)c1ccccn1)C(C)C`, for which the inhibition result in series [5] was “Active”. The values for the concentration for half-maximal inhibition (IC50) at Plasmepsin II [6], on Cathepsin D and with Plasmodium falciparum [1] were 0.022 µM, 0.05 µM and 9.2 µM, respectively. For the same compound, the inhibition in series [7] amounted to 76.9%. Also, the values for the Activity (in series [8]; in the series with CHO [11]) were 36.1% and “Non-toxic”, respectively. In series [9], the inhibition result is “inactive”. Besides, the Ratio IC50 in series [10] was determined as 10.6.

`Cc1cccc(C)c1OCC(=O)N[C@@H](Cc1ccccc1)[C@@H](O)C[C@H](CC(C)C)NC(=O)[C@H](C(C)C)N1CCCNC1=O`: the IC50 with Plasmodium falciparum [1] was 5 µM. The same compound had a Ki at Plasmepsin II [2] of 0.357 µM. Moreover, in series [12], the Ratio Ki came to 10.

For `CC(C)C[C@H](NC(=O)[C@H](CC#N)NC(=O)C[C@H](O)[C@H](Cc1ccccc1)NC(=O)[C@@H](NC(=O)c1ccccn1)C(C)C)C(N)=O`, the figures for the inhibition in [5] and in series [7] were 88.2% and 76.9%, respectively. Also, the IC50 on Plasmepsin II [6] amounted to 0.141 µM; at Cathepsin D, 0.05 µM. The values for the Activity (in series [8]; in the series with CHO [11]) were 88% and “Non-toxic”, respectively. In addition, the inhibition result in series [9] was “inactive”. Further, in series [10], the Ratio IC50 was found to be 1.4.

`CC(C)C[C@H](NC(=O)[C@H](CCl)NC(=O)C[C@H](O)[C@H](Cc1ccccc1)NC(=O)[C@@H](NC(=O)c1ccccn1)C(C)C)C(N)=O`: the inhibition entry in [5], in series [9] and in series [14] was “Active” in each case. The results for the IC50 at Plasmepsin II [6] and against Cathepsin D were 0.028 µM and 0.05 µM, respectively. Also, the affinity at Plasmepsin II [13] corresponds to a Ki of 0.0357 µM. The compound further had an inhibition in [7] of 76.9%. For the same compound, in series [10], the Ratio IC50 amounted to 3.3. Also, the Activity result in the series on CHO [11], with CHO [15] and with CHO [16] was “Non-toxic” each time.

As to `CC(C)CC(=O)N[C@H](C(=O)N[C@H](C(=O)N[C@@H](CC(C)C)[C@@H](O)CC(=O)N[C@@H](C)C(=O)N[C@@H](CC(C)C)[C@@H](O)CC(=O)O)C(C)C)C(C)C`, the inhibition was 82.8% in series [5] and 97.8% in [7]. The Activity in series [8] is 85.2%.

For the compound `Cc1ccc(-c2ccc(C[C@H](NC[C@H](O)[C@H](Cc3ccccc3)NC(=O)[C@@H](NC(=O)c3ccccn3)C(C)C)C(N)=O)cc2)cc1`, in the series with Plasmodium falciparum [1], the IC50 came to 5 µM. Further, the EC50 in the series with Plasmodium falciparum [17] was 1.6 µM.

Consider `C#CC[C@H](NC(=O)C[C@H](O)[C@H](Cc1ccccc1)NC(=O)[C@@H](NC(=O)c1ccccn1)C(C)C)C(=O)N[C@@H](CC(C)C)C(N)=O`, for which the inhibition result in series [5], in [9] and in series [14] was “Active” throughout. For the same compound, the results for the IC50 at Plasmepsin II [6], against Cathepsin D and in the series with Plasmodium falciparum [1] were 0.333 µM, 0.05 µM and 7.7 µM, respectively. On Plasmepsin II [13], affinity was put at a Ki of 0.333 µM. This compound yielded an inhibition in [7] of 76.9%. The Activity result in the series with CHO [11] was “Non-toxic”.
